Starred links: 1 amine or outer side, 2 acyl side, 3 side chain; linkers in the order of their positions; H or OH if unused. Non-standard residues stand in square brackets, D forms with d. Residues, ends and D or L forms follow the SMILES beside them. *: point of attachment. Ahppa(3S,4S) = O=C(C[C@H](O)[C@H](Cc1ccccc1)N[*:1])[*:2]; Sta = CC(C)C[C@H](N)[C@@H](O)CC(=O)O; Isobutyryl = CC(C)C(=O)*; Propionyl = CCC(=O)*
Key:
Cathepsin B = Cathepsin B (Bos taurus, UniProt P07688); assay: Inhibition of bovine spleen cathepsin B using Z-Arg-Arg-AMC as substrate after 30 mins by fluorescence assay
Outline: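 Enzyme stock 1 unit/mL in 50 mM MES pH 6.0 with 0.1% Brij-35, diluted 100-fold in the same buffer before use. Test sample was mixed with diluted enzyme and 25 μM Z-Arg-Arg-AMC (substrate solution in DMSO, pre-mixing level) and incubated 37 °C for 30 min. Released AMC was read by fluorescence, excitation 345 nm, emission 440 nm.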

[1] = Inhibition of porcine gastric mucosa pepsin using MOCAc-Ala-Pro-Ala-Lys-Phe-Phe-Arg-Leu-Lys (Dnp)-NH2 as substrate after 20 mins by fluorescence assay; parameters: species or system Sus scrofa
Outline: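 Test solution in MeOH was diluted into 0.1 M ammonium formate buffer pH 3.0. Pepsin solution (1 μg/mL in the buffer) was added, then 10 μM fluorogenic substrate solution (pre-mixing level). The mixture was incubated 30 °C for 20 min. Released MOCAc-Ala-Pro-Ala-Lys-Phe was read by fluorescence, excitation 328 nm, emission 393 nm.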

| SMILES | IC50 (Cathepsin B) [µM] | IC50 [1] [nM] |
| --- | --- | --- |
| CC(=O)N[C@H](C(=O)N[C@H](C(=O)N[C@@H](CC(C)C)[C@@H](O)CC(=O)N[C@@H](C)C(=O)N[C@@H](Cc1ccccc1)[C@@H](O)CC(=O)O)C(C)C)C(C)C (Ac-VV[Sta]A-{Ahppa(3S,4S)}) | 15 | 11 |
| CC(=O)N[C@H](C(=O)N[C@H](C(=O)N[C@@H](CC(C)C)[C@@H](O)CC(=O)N[C@@H](C)C(=O)N[C@@H](CC(C)C)[C@@H](O)CC(=O)O)C(C)C)C(C)C [ACETYLPEPSTATIN] | 17 | 11 |
| CC(C)C[C@H](NC(=O)[C@H](C)NC(=O)C[C@H](O)[C@H](CC(C)C)NC(=O)[C@@H](NC(=O)[C@@H](NC(=O)C(C)C)C(C)C)C(C)C)[C@@H](O)CC(=O)O (Isobutyryl-VV[Sta]A[Sta]-OH) | 29 | – |
| CCC(=O)N[C@H](C(=O)N[C@H](C(=O)N[C@@H](CC(C)C)[C@@H](O)CC(=O)N[C@@H](C)C(=O)N[C@@H](CC(C)C)[C@@H](O)CC(=O)O)C(C)C)C(C)C (Propionyl-VV[Sta]A[Sta]-OH) | 10 | 18 |
| CCC(=O)N[C@H](C(=O)N[C@H](C(=O)N[C@@H](CC(C)C)[C@@H](O)CC(=O)N[C@@H](C)C(=O)N[C@@H](Cc1ccccc1)[C@@H](O)CC(=O)O)C(C)C)C(C)C (Propionyl-VV[Sta]A-{Ahppa(3S,4S)}) | 25 | 50 |
| CC(C)C[C@H](NC(=O)[C@@H](NC(=O)[C@@H](NC(=O)C(C)C)C(C)C)C(C)C)[C@@H](O)CC(=O)N[C@@H](C)C(=O)N[C@@H](Cc1ccccc1)[C@@H](O)CC(=O)O (Isobutyryl-VV[Sta]A-{Ahppa(3S,4S)}) | 26 | – |
